The experiment relates to Mus musculus. The experiment is described as follows: Percent protection against TNF-alpha induced leukopenia in mice at a dose of 50 mg/Kg. It counts as functional. Summed up: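 Mice given compound intraperitoneally in 250 uL saline, then 60 min later […] LPS in saline, ip. Blood was taken 2 h after LPS by retro-orbital puncture into heparinized tubes. Nucleated cells were counted, with neutrophil content as the leukopenia read-out.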

On to `CCCn1c(=O)n(CCCC(=O)OCC)c(=O)c2nccnc21`, for which the Protection is given as 60%.

Source of the values: ChEMBL document CHEMBL1129287, “Substituted xanthines, pteridinediones, and related compounds as potential antiinflammatory agents. Synthesis and biological evaluation of inhibitors of tumor necrosis factor alpha” (J Med Chem, 1996).
